# Measurements from paper PMC3164867 (Journal of medicinal chemistry, 2009).
# Columns and labels:
# Solubility = type: physicochemical; details: preliminary evidence
# [1] = test system: Molt-4 (T-cell lymphoma) or Raji tumors (B-cell lymphoma); type: in vivo, nude mice
# Summary of the method: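 Athymic Nu/Nu mice, 4–6 weeks old, bore sc Molt-4 or Raji (1 × 10^7 cells, right upper back) and A549 (1 × 10^6 cells, left upper back), studied at 10–15 mm. Under pentobarbital ip anesthesia, Cy5.5-conjugated test compound given iv by tail vein; serial NIRF imaging 5 min–120 h (10 nmol), 30 s exposures. Ex vivo organs and tumors at 24 h (0.25 or 1 nmol); ROI mean intensity minus heart background.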
# activated α4β1 integrin = activated α4β1 integrin (Homo sapiens, UniProt P05556+P13612); type: cell-based; details: for potency (in words): SAR summary, Molt-4 cell adhesion
# [2] = iv tail vein, nude mice with Molt-4 or Raji and A549 xenografts, NIRF imaging
# Chain of activated α4β1 integrin (P13612 34-1032): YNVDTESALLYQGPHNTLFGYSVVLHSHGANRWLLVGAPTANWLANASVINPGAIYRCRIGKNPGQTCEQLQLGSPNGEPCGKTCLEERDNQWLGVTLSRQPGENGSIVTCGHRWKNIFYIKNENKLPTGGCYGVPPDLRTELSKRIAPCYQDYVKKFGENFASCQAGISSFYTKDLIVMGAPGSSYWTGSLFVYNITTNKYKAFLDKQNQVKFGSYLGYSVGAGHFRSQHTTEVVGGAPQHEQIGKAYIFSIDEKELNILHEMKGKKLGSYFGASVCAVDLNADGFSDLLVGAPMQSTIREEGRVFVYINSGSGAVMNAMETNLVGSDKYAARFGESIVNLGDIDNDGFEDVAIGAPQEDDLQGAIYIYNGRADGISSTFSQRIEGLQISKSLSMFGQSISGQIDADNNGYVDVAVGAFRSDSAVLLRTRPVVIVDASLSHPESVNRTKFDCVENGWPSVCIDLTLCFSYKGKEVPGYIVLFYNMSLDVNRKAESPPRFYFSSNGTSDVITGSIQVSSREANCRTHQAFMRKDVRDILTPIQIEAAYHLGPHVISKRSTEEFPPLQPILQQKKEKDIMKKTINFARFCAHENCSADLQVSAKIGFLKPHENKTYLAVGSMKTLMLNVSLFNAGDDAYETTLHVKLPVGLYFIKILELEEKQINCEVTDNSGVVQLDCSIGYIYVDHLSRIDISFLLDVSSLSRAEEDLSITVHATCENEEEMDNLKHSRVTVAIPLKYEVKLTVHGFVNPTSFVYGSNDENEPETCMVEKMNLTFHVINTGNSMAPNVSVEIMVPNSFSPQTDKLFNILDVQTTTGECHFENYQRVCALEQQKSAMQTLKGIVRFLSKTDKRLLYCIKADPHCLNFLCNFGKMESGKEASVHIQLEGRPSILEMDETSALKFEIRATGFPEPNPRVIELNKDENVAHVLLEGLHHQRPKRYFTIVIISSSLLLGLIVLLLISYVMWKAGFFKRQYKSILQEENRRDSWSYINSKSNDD
# Chain of activated α4β1 integrin (P05556 21-798): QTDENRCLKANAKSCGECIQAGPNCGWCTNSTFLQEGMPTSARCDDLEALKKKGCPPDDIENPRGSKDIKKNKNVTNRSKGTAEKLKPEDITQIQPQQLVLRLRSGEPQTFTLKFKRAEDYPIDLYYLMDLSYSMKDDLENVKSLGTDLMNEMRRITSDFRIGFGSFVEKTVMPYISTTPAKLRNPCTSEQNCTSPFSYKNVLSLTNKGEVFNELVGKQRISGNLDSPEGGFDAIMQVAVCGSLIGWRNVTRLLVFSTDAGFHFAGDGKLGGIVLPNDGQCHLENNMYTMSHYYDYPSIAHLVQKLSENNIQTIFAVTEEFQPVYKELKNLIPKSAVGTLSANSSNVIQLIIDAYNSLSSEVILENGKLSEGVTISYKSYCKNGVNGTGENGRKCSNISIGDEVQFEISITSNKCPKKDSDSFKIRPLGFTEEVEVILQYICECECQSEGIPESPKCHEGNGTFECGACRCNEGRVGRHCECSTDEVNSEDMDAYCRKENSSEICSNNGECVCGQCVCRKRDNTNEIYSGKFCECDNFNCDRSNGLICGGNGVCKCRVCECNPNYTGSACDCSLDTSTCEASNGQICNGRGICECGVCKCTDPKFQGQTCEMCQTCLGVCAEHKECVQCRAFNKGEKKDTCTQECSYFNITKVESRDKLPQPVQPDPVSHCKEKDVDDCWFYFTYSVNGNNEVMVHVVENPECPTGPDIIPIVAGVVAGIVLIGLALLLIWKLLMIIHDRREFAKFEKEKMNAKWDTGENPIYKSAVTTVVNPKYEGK
compound,measurement,setting,value
"2-(1E,3E,5E)-5-3-(R)-1-(1-(R)-2-(R)-2-[2-(4-(benzo[d]thiazol-2-ylamino)phenyl)\acetamido]-6-(E)-3-(pyridin-3-yl)acrylamido)hexanamido)-5-carboxypentanamido)cyclohexyl)-27-carbamoyl-1,9,13,21,25,33-hexaoxo-5,17-dioxa-2,8,14,20,26,32-hexa-azaheptatriacontan-37-yl)-1,1-dimethyl-6,8-disulfonato-1H-benzo[e]indol-2(3H)-ylid-ene)penta-1,3-dienyl)-3-ethyl-1,1-di-methyl-1H-benzo[e]indolium-6,8-disulfonate [Compound 6-Cy5.5]",solubility (in words),Solubility,improved solubility
same,organ signal (in words),[1]; ex vivo NIRF of organs,"low liver, muscle, lung, and spleen signal"
same,kidney:tumor ratio (in words),"[1]; ex vivo NIRF, preliminary, compared with 1-Cy5.5",improvement in the kidney:tumor ratio
same,tumor uptake first observed post injection,[1]; [2],5 min
same,tumor uptake persisted post injection,[1]; [2],up to 120 h
"NC(=O)C1(NC(=O)[C@H](CCCC(=O)O)NC(=O)[C@H](CCCCNC(=O)/C=C/c2cccnc2)NC(=O)Cc2ccc(Nc3nc4ccccc4[nH]3)cc2)CCCCC1 [Compound 2, reference compound]",potency relative to bisaryl urea 1 (fold less potent),activated α4β1 integrin; compared with 1,10 fold
NC(=O)C1(NC(=O)[C@@H](CCCC(=O)O)NC(=O)[C@@H](CCCCNC(=O)/C=C/c2cccnc2)NC(=O)c2cccc(Nc3nc4cc(Br)ccc4[nH]3)c2)CCCCC1 [Compound 3],IC50,activated α4β1 integrin,30 nM
Cc1ccc2[nH]c(Nc3ccc(C(=O)N[C@H](CCCCNC(=O)/C=C/c4cccnc4)C(=O)N[C@H](CCCC(=O)O)C(=O)NC4(C(N)=O)CCCCC4)cc3)nc2c1 [Compound 5],IC50,activated α4β1 integrin,490 nM
same,potency (in words),activated α4β1 integrin,mid nM potency
"NC(=O)C1(NC(=O)[C@@H](CCCC(=O)O)NC(=O)[C@@H](CCCCNC(=O)/C=C/c2cccnc2)NC(=O)Cc2ccc(Nc3nc4ccccc4s3)cc2)CCCCC1 [Compound 6, (R)-5-(R)-[2-{2-[4-(Benzothiazol-2-ylamino)-phenyl]acetylamino}-6-(E)-(3-pyridin-3-yl-acryloylamino)hexanoylamino]-5-(1-carbamoylcyclo-hexylcarbamoyl)pentanoic Acid]",potency (in words),activated α4β1 integrin,equipotent to 1
Cc1cccc2oc(Nc3ccc(CC(=O)N[C@H](CCCCNC(=O)/C=C/c4cccnc4)C(=O)N[C@H](CCCC(=O)O)C(=O)NC4(C(N)=O)CCCCC4)cc3)nc12 [Compound 7],potency (in words),activated α4β1 integrin,low nM potency
Cc1cccc2oc(Nc3ccc(C(=O)N[C@H](CCCCNC(=O)/C=C/c4cccnc4)C(=O)N[C@H](CCCC(=O)O)C(=O)NC4(C(N)=O)CCCCC4)cc3)nc12 [Compound 9],potency (in words),activated α4β1 integrin,complete loss of potency
NC(=O)C1(NC(=O)[C@@H](CCCC(=O)O)NC(=O)[C@@H](CCCCNC(=O)/C=C/c2cccnc2)NC(=O)c2ccc(Nc3nc4ccccc4o3)cc2)CCCCC1 [Compound 10],potency (in words),activated α4β1 integrin,complete loss of potency
NC(=O)C1(NC(=O)[C@@H](CCCC(=O)O)NC(=O)[C@@H](CCCCNC(=O)/C=C/c2cccnc2)NC(=O)c2ccc(Nc3nc4ccccc4s3)cc2)CCCCC1 [Compound 11],potency (in words),activated α4β1 integrin,mid nM potency
